HDAC3 inh: HDAC3 deacetylase inhibitors, primary screen, biochemical, fluorescence, cell-free homogeneous. inhibition, % at 8.3 µM. recombinant HDAC3, fluorogenic peptide/trypsin coupled. 320,000 tested, 0.15% active. Histone deacetylase 3 (Homo sapiens), O15379; in the data active = inhibition above about 26%, passing the limit was not always enough; inconclusive = no clear call, values can overlap the other calls
Target sequence (O15379 whole entry, looked up): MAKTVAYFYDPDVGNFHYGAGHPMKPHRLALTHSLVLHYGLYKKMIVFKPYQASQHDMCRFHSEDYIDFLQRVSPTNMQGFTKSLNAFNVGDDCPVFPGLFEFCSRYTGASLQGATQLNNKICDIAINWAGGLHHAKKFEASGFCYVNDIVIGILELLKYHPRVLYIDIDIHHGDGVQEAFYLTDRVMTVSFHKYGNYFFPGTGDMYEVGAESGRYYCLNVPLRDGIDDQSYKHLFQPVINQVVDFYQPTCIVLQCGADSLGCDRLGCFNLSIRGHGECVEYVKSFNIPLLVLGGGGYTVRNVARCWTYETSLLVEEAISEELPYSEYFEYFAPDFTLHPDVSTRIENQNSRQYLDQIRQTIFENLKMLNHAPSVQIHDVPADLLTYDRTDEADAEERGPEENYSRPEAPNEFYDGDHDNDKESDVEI
HKDC1 inh: HKDC1 hexokinase inhibitors, primary screen, biochemical, fluorescence, uHTS; AID 493160, 2011; recombinant HKDC1, G6PDH/diaphorase resazurin coupled fluorescence; 340,000 tested, 0.16% active; Q2TB90; inhibition, % at 20 µM;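 active = inhibition above about 35% when tested at 20 µM, limit read from the data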
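Test system: recombinant HKDC1 (HK5) hexokinase enzyme, produced in-house / Doses: 20 µM test compound, 1% DMSO / Timing: 90 min, room temperature / Detection: G6PDH/diaphorase-coupled fluorescence, 1 mM NADP, 100 µM resazurin, 525/613 nm / Control set: DMSO wells with and without enzyme mix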
LANA-H2B inh: blockers of LANA interaction with H2A/H2B – biochemical, FP readout, HTS, primary screen. Protein LANA1 (Human herpesvirus 8 type P (isolate GK18)), Q9QR71. cell-free LANA-H2A/H2B peptide, fluorescence polarization. inhibition, % (concentration not given with the values). 320,000 tested, 0.6% active; in the data active = inhibition mostly above about 10%, no sharp cut-off; inactive = mostly below about 6.7%
ATG4B inh: ATG4B protease inhibitors, primary screen, biochemical, fluorescence, uHTS; 340,000 tested, 0.51% active; AID 504462, 2011; inhibition, % at 8.33 µM; Cysteine protease ATG4B (Homo sapiens), Q9Y4P1; ATG4B cleavage of LC3-PLA2, NBD-HPC fluorescence, 1 h; in the data active = inhibition above about 40%
AI-2 QS mod: Vibrio harveyi AI-2 quorum sensing modulators, primary screen, JMH597 strain, luminescence/OD600 ratio; Vibrio harveyi JMH597 AI-2 luminescence/OD600 ratio, 9 h; active compounds read low; strain lacks LuxN and CqsS sensors; 0 = neutral-control median; activity change, % at 7.5 µM; 300,000 tested, 0.4% active; AID 2094, 2009; in the data active = activity change below about -75%, passing the limit was not always enough; inconclusive = no clear call, values can overlap the other calls;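 also: luminescence divided by OD600 gain over 9 h not by final OD600 alone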
Bfl-1 A1 inh: caspase 3/7 activation in MEF A1-2A-BIM cells, primary screen, A1 inhibitor project, cell-based, luminescence, HTS; caspase activation, % (no concentration beside the values); Caspase-Glo 3/7 luminescence, 3 h; percent of clofoctol response, vehicle zero; 330,000 tested, 0.066% active;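 active = over half of replicate activation scores above 10%, or exactly half above 10 with the replicate mean above 10; inconclusive = replicate mean below 10 yet half the replicates above 10; inactive = over half of replicates below 10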
ATG4B confirm: ATG4B protease inhibitors, retest, confirmation, biochemical, fluorescence, single concentration; ATG4B protease fluorescent substrate cleavage assay; shares compounds with ATG4B inh; inhibition, % at 8.33 µM; AID 504757, 2011; 320 tested, 92% active; in the data active = inhibition above about 39%
PLA2 ctr: PLA2 enzyme inhibition, counter-screen for ATG4B inhibitor project, biochemical, single concentration, uHTS hits; shares compounds with ATG4B inh; purified PLA2, NBD-C6-HPC fluorescence, 45 min; inhibition, % at 8.33 µM; 1,600 tested, 66% active; AID 588402, 2011; in the data active = inhibition above about 50%
Target sequence (P04054 whole entry, looked up): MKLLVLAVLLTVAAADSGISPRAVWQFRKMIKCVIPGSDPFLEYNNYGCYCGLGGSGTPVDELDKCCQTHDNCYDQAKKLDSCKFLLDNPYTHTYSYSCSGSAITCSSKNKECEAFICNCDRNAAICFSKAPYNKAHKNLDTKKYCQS
Of the large screens only hits and unclear results are named; the others gave an inactive call (follow-up assays come after a bar, where shown). Compounds with a hit are over-represented: about 1.8% of the library has one in this group of screens.

CCc1cccc(C)c1NC(=O)CCCSc1nc2ccccc2s1	ATG4B inh 65 | PLA2 ctr 57
Cc1ccc(N2C(=O)CN(Cc3ccccc3)C2=S)cc1C	ATG4B inh 75.2 | PLA2 ctr 79.2
COc1ccc(-c2cn3c(C)c(C(=O)N4CCc5ccccc5C4)sc3n2)cc1	none
C[C@H]1CN([C@@H](C)CO)C(=O)Cc2cc(NC(=O)CCC(F)(F)F)ccc2O[C@H]1CN(C)S(=O)(=O)c1ccc(Cl)cc1	none (no result: HDAC3 inh, LANA-H2B inh, AI-2 QS mod, Bfl-1 A1 inh)
CC(=O)c1ccc(N2CCN(C(C)C(=O)Nc3ccc4c(c3)OCCO4)CC2)cc1 (stereo not given)	none (no result: AI-2 QS mod)
O=C(NC1=C(Nc2ccc(Cl)cc2)C(=O)c2ccccc2C1=O)c1ccccc1	none
CCC(=O)c1ccc(OCC(=O)NNC(=O)c2cc(C)oc2C)cc1	none (no result: HDAC3 inh, LANA-H2B inh, AI-2 QS mod, Bfl-1 A1 inh)
COc1c(Cl)cc(Cl)cc1CNc1ccc(S(N)(=O)=O)cc1	ATG4B inh 82 | PLA2 ctr 85
O=C(NC(=S)N(CCO)Cc1ccccc1)c1ccc(S(=O)(=O)N2CCCC2)cc1	none
Cc1noc(C)c1CSc1nc2ccccc2c(=O)n1-c1ccc(Cl)cc1	ATG4B inh 71 | PLA2 ctr 70
CSc1ccccc1C(=O)Nc1ccccc1C(=O)N1CCCC1	none
Cc1ccc(-n2c(Cc3cccn3C)nnc2SCC(=O)N2CCc3ccccc32)cc1	ATG4B inh 52 | PLA2 ctr inactive
O=C(C[C@H]1C[C@H](C(=O)N2CCCCC2)[C@@]2(CCc3ccccc3)c3[nH]c4ccc(Cl)cc4c3CCN2C1=O)NCc1cccc(C(F)(F)F)c1	none (no result: HDAC3 inh, LANA-H2B inh, AI-2 QS mod, Bfl-1 A1 inh)
NC(=O)C1CCN(C2=C(NS(=O)(=O)c3ccc(Br)cc3)C(=O)c3ccccc3C2=O)CC1	ATG4B inh 64.2 | PLA2 ctr 60.1
O=C(NCc1cccc(Cl)c1)c1ccc(CS(=O)Cc2ccccc2Cl)o1 (stereo not given)	ATG4B inh 69 | PLA2 ctr 69
CCOC(=O)c1c(SCCN2CCCC2)n(-c2ccccc2)c(=S)n(-c2ccccc2)c1=O	none (no result: HDAC3 inh, LANA-H2B inh, AI-2 QS mod, Bfl-1 A1 inh)
Cc1ccc(N=Nc2c(N)nn(-c3ccccc3)c2N)cc1	ATG4B inh 57.3 | PLA2 ctr 70.8
O=C(O)c1ccc(CSc2nc3ccccc3c(=O)n2-c2ccccc2)cc1	ATG4B inh 41 | PLA2 ctr 59
O=c1[nH]nc(N/N=C/c2ccccc2OC(F)F)c(=O)[nH]1	none
O=C(NCc1ccc(F)cc1)c1ccc(CS(=O)Cc2ccccc2Cl)o1 (stereo not given)	none
CC(C)COC(=O)c1ccc(N2C(=O)c3ccccc3C2=O)cc1	ATG4B inh 45.0 | ATG4B confirm 66.7 | PLA2 ctr inactive
CC1CC=CCC1(CO)CO (stereo not given)	none (no result: HDAC3 inh, LANA-H2B inh, AI-2 QS mod, Bfl-1 A1 inh)
Cc1ccc(Oc2cc(NC(=O)CCCn3nc([N+](=O)[O-])cc3C)cc([N+](=O)[O-])c2)cc1	ATG4B inh 67.4 | PLA2 ctr 64.6
O=C(Nc1c(Cl)cccc1Cl)c1cc(-c2ccco2)on1	ATG4B inh 43 | ATG4B confirm 67 | PLA2 ctr inactive
CCN(Cc1ccccc1)C(=O)C1CCN(c2ncnc3c2nc2n3CCCCC2)CC1	ATG4B inh 45 (no result: AI-2 QS mod) | PLA2 ctr 53
O=C(CSc1nc2cc(Cl)ccc2c(=O)n1Cc1ccco1)Nc1ccc(S(=O)(=O)N2CCOCC2)cc1	none
Cc1ccc(C)c(CNC(=O)Nc2ccccc2)c1	ATG4B inh 48.9 | PLA2 ctr 50.5
Cc1ccc(C(=O)Nc2ccccc2N2CCCCC2)cc1[N+](=O)[O-]	none
CCOc1ccc(S(=O)(=O)n2nc(C)cc2C)cc1	none
CCN(CC(=O)N1CCCC1)S(=O)(=O)c1ccc(OC)cc1	none
CSc1ccccc1NC(=O)COc1ccccc1Cl	HDAC3 inh inconclusive
COc1ccc(CNC(=O)CN2C(=O)c3ccccc3C2=O)cc1	none (no result: HDAC3 inh)
Cc1ccc(S(=O)(=O)N2CCN(C(=O)c3cc4c(s3)CCCC4)CC2)cc1	none (no result: LANA-H2B inh, AI-2 QS mod)
COc1ccc(-c2nnc(CSc3nc4ccccc4c(=O)n3CC(C)C)o2)cc1OC	ATG4B inh 45.2 | ATG4B confirm 74.1 | PLA2 ctr inactive
O=C1CCCCC1C(O)c1ccc(Cl)cc1 (stereo not given)	none (no result: HKDC1 inh, ATG4B inh)
O=C(NC(=S)Nc1cc(-c2nc3ccccc3[nH]2)ccc1Cl)c1ccc2c(c1)OCO2	ATG4B inh 51.7 | PLA2 ctr 59.8
Cc1ccc(S(=O)(=O)CC(=O)Nc2ccc3nc(C)sc3c2)cc1	none
O=C(CCCn1c(=S)[nH]c2cc3c(cc2c1=O)OCO3)N1CCN(c2ccc(Cl)cc2)CC1	ATG4B inh 53.0 | PLA2 ctr 56.6
CC(C)S(=O)(=O)C1=NSC2=NC(=O)/C(=C\c3ccc(-c4ccccc4)o3)C(=N)N21	ATG4B inh 59 | PLA2 ctr 56
O=C(COC(=O)c1cccc(S(=O)(=O)NCc2ccccc2)c1)c1ccccc1	ATG4B inh 47 (no result: HDAC3 inh, LANA-H2B inh) | PLA2 ctr 55
CC(=O)c1ccc(N2CCN(C(=O)CCCn3c(=S)[nH]c4cc5c(cc4c3=O)OCO5)CC2)cc1	ATG4B inh 44.6 (no result: AI-2 QS mod) | PLA2 ctr 60.6
O=C(COC(=O)c1cc(Cl)ccc1[N+](=O)[O-])NCc1ccc(Cl)cc1Cl	ATG4B inh 52 | ATG4B confirm 65 | PLA2 ctr inactive
O=C(c1ccc(COc2ccccc2Br)cc1)N1CCCCCC1	HDAC3 inh inconclusive, ATG4B inh 43.8 | PLA2 ctr 55.4
CCC(C(=O)NC1CCCCC1)n1nc(C)c2c(C)n(-c3ccccc3)nc2c1=O (stereo not given)	none
O=C(NN=C1CCCCCC1)c1cn(-c2ccccc2)nc1-c1ccccc1	ATG4B inh 43 | ATG4B confirm 62 | PLA2 ctr inactive
